Columns and labels:
[1] = test system: all five human muscarinic acetylcholine receptors; test: Muscarinic selectivity profiling, human receptors; assay type: cell-based; details: up to the highest concentration tested (30 µM)
[2] = test system: all five rat muscarinic acetylcholine receptors; test: Muscarinic selectivity profiling, rat receptors; assay type: cell-based; details: up to the highest concentration tested (30 µM)
[3] = molecular target: T1, human M1 (hM1) receptor (Homo sapiens, UniProt P11229); test: hM1 PAM functional activity; assay type: cell-based; details: for hM1 PAM activity (in words): concentrations up to 30 µM
T1 sequence (P11229 1-460): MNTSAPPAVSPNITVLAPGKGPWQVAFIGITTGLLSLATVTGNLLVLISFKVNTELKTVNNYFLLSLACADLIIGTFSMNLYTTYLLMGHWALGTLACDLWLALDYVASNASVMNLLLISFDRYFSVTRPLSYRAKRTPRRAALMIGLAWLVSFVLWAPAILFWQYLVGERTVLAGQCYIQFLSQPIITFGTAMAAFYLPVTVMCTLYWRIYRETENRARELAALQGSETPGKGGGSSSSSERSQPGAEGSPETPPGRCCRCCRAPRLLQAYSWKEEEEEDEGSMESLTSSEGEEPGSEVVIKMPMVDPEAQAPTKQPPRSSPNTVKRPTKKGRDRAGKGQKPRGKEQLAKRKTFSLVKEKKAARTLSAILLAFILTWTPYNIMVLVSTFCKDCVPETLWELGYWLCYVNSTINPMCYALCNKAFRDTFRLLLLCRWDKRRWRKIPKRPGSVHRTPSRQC
Summary of the method: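 Human M1 PAM functional assay. Test compound was run at concentrations up to a top level of 30 µM. Efficacy is expressed as percent of the maximal acetylcholine response. Where hM1 EC50 is listed as >10, the figure given is the percent maximal ACh response with test compound at 30 µM. Values are mean ± standard error of the mean of at least three independent determinations, each performed in triplicate.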

[4] = molecular target: T1, human M1 (hM1) receptor; details: previously reported value; ref 7b; cited from earlier work

SMILES	hM1 PAM activity (in words) [3]	also measured
Cn1cc(-c2ccc(CN3C(=O)C4(OCCO4)c4ccccc43)c(F)c2)cn1 [Compound 3]		selectivity across human muscarinic receptors (M1-M5) [1]: completely selective for the M1 receptors; selectivity across rat muscarinic receptors (M1-M5) [2]: completely selective for the M1 receptors
O=C1N(Cc2ccc(Br)cc2)c2ccccc2C12CCCN2 (stereo not drawn) [Compound 13]	inactive	
CN1CCCC12C(=O)N(Cc1ccc(Br)cc1)c1ccccc12 (stereo not drawn) [Compound 14]	inactive	
C[Si](C)(C)C1COC2(C1)C(=O)N(Cc1ccc(Br)cc1)c1ccccc12 (stereo not drawn) [Compound 16]	inactive	
O=C1N(Cc2ccc(Br)cc2)c2ccccc2C12CCCO2 (stereo not drawn) [Compound 17]	inactive	
CN1CCC2(C1)C(=O)N(Cc1ccc(-c3cnn(C)c3)cc1F)c1ccccc12 (stereo not drawn) [Compound 18d]		pEC50 ([3]; Table 1, hM1 PAM, mean ± SEM): 5.49 ± 0.10; selectivity across human muscarinic receptors (M1-M5) [1]: completely selective for the M1 receptors; selectivity across rat muscarinic receptors (M1-M5) [2]: completely selective for the M1 receptors
Cn1cc(-c2ccc(CN3C(=O)C4(CCNC4)c4ccccc43)c(F)c2)cn1 (stereo not drawn) [Compound 18e]	lacked any PAM activity	
Cn1cc(-c2ccc(CN3C(=O)C4(CCN(c5ccccc5)C4)c4ccccc43)c(F)c2)cn1 (stereo not drawn) [Compound 19s]	inactive	
Cn1cc(-c2ccc(CN3C(=O)C4(CCN(c5ncccn5)C4)c4ccccc43)c(F)c2)cn1 (stereo not drawn) [Compound 19t]	low micro-molar activity	
Cc1c(-c2ccc(CN3C(=O)C4(CCN(C5CCCC5)C4)c4ccccc43)c(F)c2)cnn1C (stereo not drawn) [Compound 20c]	eliminated PAM activity	
Cc1nn(C)c(C)c1-c1ccc(CN2C(=O)C3(CCN(C4CCCC4)C3)c3ccccc32)c(F)c1 (stereo not drawn) [Compound 20d]	inactive	
Cn1cc(-c2ccc(CN3C(=O)C(=O)c4ccccc43)c(F)c2)cn1 [ML137]		%AChmax [4]: 65%

— paper PMC3594472 (Bioorganic & medicinal chemistry letters, 2013)
